Measured values: ChEMBL document CHEMBL5325427
Values after ≈ are worked out from the molar mass of the structure shown. Active and inactive are the calls of the source. The rule behind the calls is not given here.

Key:
[1] = Toxicity in Balb/c mouse assessed as effect on ALP at 12.5 to 25 mg/kg; type: organism-based; settings: in vivo, dose 12.5-25 mg/kg
Procedure, shortened: (§1)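 Female Balb/c mice were randomised to vehicle (0.5% DMSO in PBS) or 12.5 or 25 mg/kg intraperitoneally daily for 14 days, then followed 12 days after treatment. Body weight, haematology and blood chemistry were compared with vehicle controls; n = 3–5.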

[2] = Selectivity index, ratio of CC50 for African green monkey Vero E6 cells to IC50 for antiviral activity against SARS-CoV-2 NRC-03-nhCoV infected in african green monkey Vero E6 cells; type: toxicity, cell-based, Vero C1008; settings: read-out: Ratio CC50/IC50
[3] = Toxicity in Balb/c mouse assessed as effect on albumin at 12.5 to 25 mg/kg; type: organism-based; settings: in vivo, dose 12.5-25 mg/kg; procedure, shortened: as §1
[4] = molecular target: T1, Replicase polyprotein 1ab (Severe acute respiratory syndrome coronavirus 2, UniProt P0DTD1); assay: Inhibition of recombinant SARS CoV-2 PL protease assessed as deubiquitination activity using ubiquitinated fluorogenic as substrate incubated for 2 hrs followed by substrate addition for 1 hr by synergy TM HTX microplate reader analysis
SARS-CoV-2 [5] = assay: Antiviral activity against SARS- CoV-2 infected in Vero E6 cells assessed as virucidal activity pretreated with cells for 24 hrs followed by viral infection for 1 hr and measured after 1 hr by plaque assay relative to control; type: functional, Severe acute respiratory syndrome coronavirus 2; settings: time 26 hrs
[6] = Toxicity in Balb/c mouse assessed as change in histological variation in spleen at 12.5 to 25 mg/kg by H and E staining based analysis; type: organism-based; settings: in vivo, dose 12.5-25 mg/kg
Procedure, shortened: (§2)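 After the 14-day daily intraperitoneal dosing (12.5 or 25 mg/kg, female Balb/c), liver, kidney, spleen, heart and lung were fixed 24 h in 10% neutral-buffered formalin and paraffin-embedded. Sections of 4 μm were stained with H&E. Lesions were scored nil 0, mild 1, moderate 2, severe 3.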

SARS-CoV-2 [7] = assay: Antiviral activity against SARS CoV-2 HCoV-19/Egypt/NRC-1/2020 infected in human Caco-2 cells assessed as reduction in spike RNA expression at 20 ug/ml pre-infected with virus for 1 hr followed by cell addition for 1 hr and measured after 6 to 12 hrs by RT-PCR analysis; type: functional, organism-based; settings: Severe acute respiratory syndrome coronavirus 2, dose 20.0 µg/ml, time 8-14 hrs
[8] = Toxicity in Balb/c mouse assessed as effect on body weight loss at 25 to 100 mg/kg, ip administered as single dose measured upto 15 days; type: organism-based; settings: in vivo, 360 h, dose 25-100 mg/kg, time < 15 day
[9] = Toxicity in Balb/c mouse assessed as effect on total bilirubin at 12.5 to 25 mg/kg; type: organism-based; settings: in vivo, dose 12.5-25 mg/kg; procedure, shortened: as §1
SARS-CoV-2 [10] = assay: Antiviral activity against SARS CoV-2 HCoV-19/Egypt/NRC-1/2020 infected in human Caco-2 cells assessed as reduction in viral ORFb1 RNA expression at 20 ug/ml pre-infected with virus for 1 hr followed by cell addition for 1 hr and measured after 1 to 12 hrs by RT-PCR analysis; type: functional, organism-based; settings: Severe acute respiratory syndrome coronavirus 2, dose 20.0 µg/ml, time 3-14 hrs
[11] = Selectivity index, ratio of CC50 for African green monkey Vero E6 cells to IC50 for antiviral activity against MERS-CoV NRCE-HKU270 infected in Vero E6 cells; type: toxicity, cell-based, Vero C1008; settings: read-out: Ratio CC50/IC50
[12] = Toxicity in Balb/c mouse assessed as histological changes in heart by measuring toxicity score at 12.5 to 25 mg/kg by H and E staining based analysis; type: organism-based; settings: in vivo, dose 12.5-25 mg/kg; procedure, shortened: as §2
[13] = Permeability of the compound across apical to basolateral side in human Caco-2 cells assessed as drug recovery at pH 6.5 to 7.4; type: ADME, cell-based; settings: Caco-2, pH 6.5, read-out: Drug recovery
Procedure, shortened: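 Caco-2 cells (0.5 × 10^6/well) were grown 7 days on collagen-coated transwell filters. Compound was dosed at 50, 75 and 100 μM input in 1% DMSO/HBSS, apical pH 6.5 and basolateral pH 7.4. Samples were taken every 30 min for 2 h in duplicate and quantified by LC/MS/MS. Papp was calculated from receiver concentration, time, area and mid-point donor and receiver concentrations. Monolayer integrity required fluorescein Papp below 1.5 × 10−6 cm/s.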

[14] = test system: Middle East respiratory syndrome-related coronavirus; assay: Antiviral activity against MERS-CoV NRCE-HKU270 infected in Vero E6 cells assessed as inhibition of viral growth; type: functional, organism-based; settings: NRCE-HKU270, Vero C1008
SARS-CoV-2 [15] = assay: Antiviral activity against SARS- CoV-2 infected in Vero E6 cells assessed as viral adsorption pretreated with cells for 24 hrs followed by viral infection and measured after 1 hr by crystal violet staining based analysis relative to control; type: functional, Severe acute respiratory syndrome coronavirus 2; settings: time 25 hrs
[16] = Toxicity in Balb/c mouse assessed as change in histological variation in liver at 12.5 to 25 mg/kg by H and E staining based analysis; type: organism-based; settings: in vivo, dose 12.5-25 mg/kg; procedure, shortened: as §2
[17] = molecular target: T1, Replicase polyprotein 1ab; assay: Inhibition of recombinant SARS CoV-2 PL protease incubated for 2 hrs followed by substrate addition and measured after 1 hr by fluorescence based analysis
[18] = Toxicity in Balb/c mouse assessed as histological changes in lung by measuring toxicity score at 12.5 to 25 mg/kg by H and E staining based analysis; type: organism-based; settings: in vivo, dose 12.5-25 mg/kg; procedure, shortened: as §2
[19] = Toxicity in Balb/c mouse assessed as change in histological variation in lung at 12.5 to 25 mg/kg by H and E staining based analysis; type: organism-based; settings: in vivo, dose 12.5-25 mg/kg; procedure, shortened: as §2
[20] = Aqueous solubility of the compound in PBS buffer at pH 7.4 at 200 uM by microplate reader method; type: physicochemical
[21] = Toxicity in Balb/c mouse assessed as effect on ALT at 12.5 to 25 mg/kg; type: organism-based; settings: in vivo, dose 12.5-25 mg/kg; procedure, shortened: as §1

COc1ccc2[nH]c3c(c2c1)C[C@]1(OC)CC[C@H]2c4[nH]c5ccccc5c4CCN2[C@@H]1C3
Activity [1]: Non-Toxic
selectivity ratio [2]: 4.6
Activity [3]: Non-Toxic
IC50 [4]: 386 µM
Activity (SARS-CoV-2 [5]): >90%
Activity [6]: Non-Toxic
Activity (SARS-CoV-2 [7]): Active
Activity [8]: Non-Toxic
Activity [9]: Non-Toxic
Activity (SARS-CoV-2 [10]): Active
selectivity ratio [11]: 8.96
Activity [12]: 0
recovery [13]: 77%
IC50 [14]: 6.21 µg/mL (≈ 14.5 µM)
Activity (SARS-CoV-2 [15]): 2.5%
Activity [16]: Non-Toxic
IC50 [17]: 0.0912 µM
Activity [18]: 0
Activity [19]: Non-Toxic
solubility at 200 µM [20]: 166 µM (≈ 71 µg/mL)
Activity [21]: Non-Toxic
